Laboratory results from ChEMBL document CHEMBL3085741, “Structure-activity relationships and molecular modeling of sphingosine kinase inhibitors” (J Med Chem, 2013).
Calls of active or inactive are those of the source. No cut-off for these calls is given here.

Experiments:
Sphingosine kinase 1 [1] = molecular target: T1, Sphingosine kinase 1 (Homo sapiens, UniProt Q9NYA1); assay: Inhibition of recombinant sphingosine kinase 1 (unknown origin) expressed in HEK293 cells using sphingosine as substrate at 50 uM after 30 mins relative to control in presence of [gamma32P]-ATP
T1 sequence (Q9NYA1 whole entry): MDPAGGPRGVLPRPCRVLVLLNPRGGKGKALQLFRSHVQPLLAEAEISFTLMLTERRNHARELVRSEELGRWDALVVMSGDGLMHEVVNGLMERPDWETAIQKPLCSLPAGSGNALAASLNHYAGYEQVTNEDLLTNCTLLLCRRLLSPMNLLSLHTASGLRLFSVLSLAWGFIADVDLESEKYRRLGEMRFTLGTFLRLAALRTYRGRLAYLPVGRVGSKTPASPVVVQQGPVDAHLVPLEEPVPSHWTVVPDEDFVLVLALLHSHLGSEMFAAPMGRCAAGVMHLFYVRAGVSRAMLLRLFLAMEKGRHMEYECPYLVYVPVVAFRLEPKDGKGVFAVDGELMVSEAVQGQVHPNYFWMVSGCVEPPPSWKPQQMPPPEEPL
Summary of the method: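 Single-point inhibitor test at 50 μM with 250 μM ATP. […] Activity is reported as % of control, where control (100%) is activity with sphingosine alone. n = 3, mean ± SD.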

[2] = molecular target: T2, Sphingosine kinase 2 (Homo sapiens) (UniProt Q9NRA0); assay: Inhibition of sphingosine kinase 2 (unknown origin) using sphingosine as substrate at 50 uM after 30 mins relative to control in presence of [gamma32P]-ATP
T2 sequence (whole entry): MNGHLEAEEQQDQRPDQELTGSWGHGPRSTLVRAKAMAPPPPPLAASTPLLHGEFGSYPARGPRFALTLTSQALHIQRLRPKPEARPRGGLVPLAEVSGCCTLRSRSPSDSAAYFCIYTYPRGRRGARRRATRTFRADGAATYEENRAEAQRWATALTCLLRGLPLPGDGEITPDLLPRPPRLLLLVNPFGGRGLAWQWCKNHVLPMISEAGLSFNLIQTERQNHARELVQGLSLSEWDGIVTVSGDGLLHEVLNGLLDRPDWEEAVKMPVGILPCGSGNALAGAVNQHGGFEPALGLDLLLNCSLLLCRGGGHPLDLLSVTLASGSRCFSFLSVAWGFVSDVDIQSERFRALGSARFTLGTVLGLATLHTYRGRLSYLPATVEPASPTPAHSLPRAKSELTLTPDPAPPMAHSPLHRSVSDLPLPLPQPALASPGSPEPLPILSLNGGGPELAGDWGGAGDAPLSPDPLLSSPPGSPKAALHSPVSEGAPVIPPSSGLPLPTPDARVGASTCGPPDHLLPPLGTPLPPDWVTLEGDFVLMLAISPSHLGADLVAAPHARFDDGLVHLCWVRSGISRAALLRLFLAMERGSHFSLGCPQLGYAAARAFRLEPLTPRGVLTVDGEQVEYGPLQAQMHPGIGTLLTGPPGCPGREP

[3] = molecular target: T2, Sphingosine kinase 2 (Homo sapiens); assay: Activity at sphingosine kinase 2 (unknown origin) at 50 uM after 30 mins in presence of [gamma32P]-ATP
Sphingosine kinase 1 [4] = molecular target: T1, Sphingosine kinase 1; assay: Inhibition of recombinant sphingosine kinase 1 (unknown origin) expressed in HEK293 cells using sphingosine as substrate at 100 uM after 30 mins relative to control in presence of [gamma32P]-ATP
Sphingosine kinase 1 [5] = molecular target: T1, Sphingosine kinase 1; assay: Inhibition of recombinant sphingosine kinase 1 (unknown origin) expressed in HEK293 cells using sphingosine as substrate after 30 mins in presence of [gamma32P]-ATP
[6] = molecular target: T2, Sphingosine kinase 2 (Homo sapiens); assay: (§1) Inhibition of sphingosine kinase 2 (unknown origin) using sphingosine as substrate after 30 mins in presence of [gamma32P]-ATP
Summary of the method: (§2)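 Results are given as % of the sphingosine-only control, and IC50 was derived from the curve. n = 3, ± SD.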

Sphingosine kinase 2 = molecular target: T3, Sphingosine kinase 2 (Homo sapiens, UniProt Q9NRA0); assay: as §1; summary of the method: as §2
T3 sequence (Q9NRA0 whole entry): T2 sequence (whole entry)

[7] = 100 uM, in the assay text read “at 100 uM” for “at 50 uM”

Structure (SMILES)	inhibition (Sphingosine kinase 1 [1])	other results
CCCCCCCCc1ccc(CCc2ccc[n+](C)c2)cc1	inactive	inhibition ([2]; 50 uM): inactive
CCCCCc1cn(-c2ccc(CCN3CCCCC3)cc2)nn1	inactive	
CCCCCCCCCCCCc1ccc(CCN2CCC[C@H]2CO)cc1		Activity [3]: Active; inhibition [2, 7]: 49.7%; inhibition (Sphingosine kinase 1 [4]): 49.9%
CCCCCCCCc1ccc(CCN2CC[C@H](O)C2)cc1	Active	
CCCCCCCCc1ccc(CCN2CCC(OC)CC2)cc1	inactive	
Cc1ccc(CCN2CCC(O)CC2)cc1	inactive	
CCCCCCCCCCCCc1ccc(CCN2CCC(N)CC2)cc1	inactive	
CCCCCCCCc1ccc(C[n+]2ccc(N3CCC(C)CC3)cc2)cc1	inactive	inhibition ([2]; 50 uM): Active
CCCCCCCCc1ccc(-n2cc(-c3cccnc3)nn2)cc1	inactive	
CCCCc1cn(-c2ccc(CCN3CCCCC3)cc2)nn1	inactive	
CCCCc1cn(-c2ccc(CCN3CCC(O)CC3)cc2)nn1	inactive	
CCCCCCCCc1ccc(CCN2CCC(N=[N+]=[N-])CC2)cc1	inactive	
CCCCCCCCc1ccc(CCN2CCC(N)CC2)cc1		IC50 (Sphingosine kinase 1 [5]): 16.9 µM; inhibition (Sphingosine kinase 1 [5]): Dose-dependent effect
CCCCCCCCc1ccc(CCN2CCC[C@H]2CO)cc1		Activity [3]: Active; inhibition [2, 7]: 45.7%; inhibition (Sphingosine kinase 1 [4]): 72.2%
CCCCCCCCc1cn(-c2ccc(O)cc2)nn1	inactive	
CCCCCCCCc1ccc(CCN2CCC(F)CC2)cc1	inactive	
CCCCCCCCc1cn(-c2ccc(CCN3CCCCC3)cc2)nn1	inactive	
CCCCCCCCc1cn(-c2ccc(CC[N+]3(C)CCCCC3)cc2)nn1	inactive	inhibition ([2]; 50 uM): inactive
CCCCCCCCc1ccc(C(=O)Nc2ccc(O)cc2)cc1	inactive	
CCCCCCCCc1cn(-c2ccc(CCO)cc2)nn1	inactive	
CCCCCCCCc1cn(-c2ccc(CCN3CCC(O)CC3)cc2)nn1	Active	

Structure (SMILES)	inhibition (Sphingosine kinase 1 [1])	other results
CCCCCCCCc1ccc(CCN2CCC(=O)CC2)cc1		inhibition ([2]; 50 uM): Active
CCCCCCCCc1ccc(C(=O)Nc2ccc(CCO)cc2)cc1	inactive	
CCCCCCCCc1ccc(CCc2cccnc2)cc1	inactive	
CCCCCCCCc1ccc(CCN2CC[C@@H](O)C2)cc1	Active	
CCCCCCCCCCCCc1ccc(CCN2CCC[C@@H]2CO)cc1		inhibition [6]: Dose-dependent effect; IC50 (Sphingosine kinase 2): 5 µM; IC50 (Sphingosine kinase 1 [5]): 5.3 µM; inhibition (Sphingosine kinase 1 [5]): Dose-dependent effect
CCCCCCCCc1ccc(CN2CCC(O)CC2)cc1	Active	
CCCCCCCCc1ccc(CCCN2CCC(O)CC2)cc1	Active	
CCCCc1cn(-c2ccc(CC[N+]3(C)CCCCC3)cc2)nn1	inactive	inhibition ([2]; 50 uM): inactive
CCCCCCCCc1ccc(C(=O)NCc2ccncc2)cc1	inactive	
CCCCCCCCc1ccc(CCCCN2CCC(O)CC2)cc1	Active	
Cc1ccc(CCN2CCC[C@@H]2CO)cc1	inactive	
Cc1ccc(CCN2CCC(N)CC2)cc1	inactive	
CCCCCc1cn(-c2ccc(CCN3CCC(O)CC3)cc2)nn1	inactive	
Cc1ccc(CCN2CCC(N=[N+]=[N-])CC2)cc1	inactive	
CCCCCCCCc1ccc(CCN2CCC[C@@H]2CO)cc1		inhibition [6]: Dose-dependent effect; IC50 (Sphingosine kinase 2): 5.2 µM; IC50 (Sphingosine kinase 1 [5]): 2.2 µM; inhibition (Sphingosine kinase 1 [5]): Dose-dependent effect
CCCCCCCCCCCCc1ccc(C(=O)N2CCC(O)CC2)cc1	inactive	
CCCCCCCCCCCCc1ccc(C(=O)N2CCC[C@H]2CO)cc1	inactive	
CCCCCCCCCCCCc1ccc(C(=O)N2CCC[C@@H]2CO)cc1	inactive	
CCCCCc1cn(-c2ccc(CC[N+]3(C)CCCCC3)cc2)nn1	inactive	inhibition ([2]; 50 uM): inactive
CCCCCCCCc1ccc(C(=O)N2CCC(O)CC2)cc1	inactive	
